Data: ChEMBL document CHEMBL1155284, “Synthesis and antibacterial activity of some new thiadiaza/triazaphospholes, thiadiaza/triaza/tetrazaphosphinines and thiadiaza/tetrazaphosphepines containing 1,2,4-triazinone moiety” (Eur J Med Chem, 2009)
In brackets after ≈: the same amount, converted by molar mass.

Tests used:
Escherichia coli [1] = assay: Antimicrobial activity against Escherichia coli MTCCB 1652 after 24 hrs by tube dilution technique; format: functional; conditions: MTCCB 1652, 24 h
Outline: (§1)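 Tube dilution in nutrient broth at 3.12, 6.25, 12.5, 25 and 50 µg/mL. Each tube received 100 µL of standardized bacterial suspension (10^7 cell/mL). Tubes were incubated at 37 °C for 24 h. MIC was the lowest concentration that maintained or reduced inoculum viability.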

Escherichia coli [2] = assay: Antimicrobial activity against Escherichia coli MTCCB 1652 at 100 ug/mL after 16 to 20 hrs by disk diffusion method; format: functional; conditions: read-out: DIZ
Outline: (§2)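 Nutrient agar disc diffusion with compounds at 100 µg/mL and DMSO as blank. Plates were incubated 16–20 h at 37 °C, then inhibition zone diameter was measured. Zones of 12 mm or less were scored resistant, 13–17 mm moderate, and 18 mm or more maximum inhibition.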

[3] = system: Staphylococcus epidermidis; assay: Antimicrobial activity against Staphylococcus epidermidis MTCCB 1824 at 100 ug/mL after 16 to 20 hrs by disk diffusion method; format: functional; conditions: read-out: DIZ; outline: as §2
[4] = system: Staphylococcus epidermidis; assay: Antimicrobial activity against Staphylococcus epidermidis MTCCB 1824 after 24 hrs by tube dilution technique; format: functional; conditions: MTCCB 1824, 24 h; outline: as §1
Pseudomonas aeruginosa [5] = assay: Antimicrobial activity against Pseudomonas aeruginosa ATCC 27853 at 100 ug/mL after 16 to 20 hrs by disk diffusion method; format: functional; conditions: read-out: DIZ; outline: as §2
Pseudomonas aeruginosa [6] = assay: Antimicrobial activity against Pseudomonas aeruginosa ATCC 27853 after 24 hrs by tube dilution technique; format: functional; conditions: ATCC 27853, 24 h; outline: as §1
Staphylococcus aureus [7] = assay: Antimicrobial activity against Staphylococcus aureus MTCCB 737 at 100 ug/mL after 16 to 20 hrs by disk diffusion method; format: functional; conditions: read-out: DIZ; outline: as §2
Staphylococcus aureus [8] = assay: Antimicrobial activity against Staphylococcus aureus MTCCB 737 after 24 hrs by tube dilution technique; format: functional; conditions: MTCCB 737, 24 h; outline: as §1
Escherichia coli [9] = assay: Antimicrobial activity against Escherichia coli MTCCB 1652 at 30 ug/mL after 16 to 20 hrs by disk diffusion method; format: functional; conditions: read-out: DIZ
Outline: (§3)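 Nutrient agar disc diffusion with the reference drug tetracycline at 30 µg/mL and DMSO as blank. Plates were incubated 16–20 h at 37 °C, then inhibition zone diameter was measured. Zones of 12 mm or less were scored resistant, 13–17 mm moderate, and 18 mm or more maximum inhibition.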

[10] = system: Staphylococcus epidermidis; assay: Antimicrobial activity against Staphylococcus epidermidis MTCCB 1824 at 30 ug/mL after 16 to 20 hrs by disk diffusion method; format: functional; conditions: read-out: DIZ; outline: as §3
Staphylococcus aureus [11] = assay: Antimicrobial activity against Staphylococcus aureus MTCCB 737 at 30 ug/mL after 16 to 20 hrs by disk diffusion method; format: functional; conditions: read-out: DIZ; outline: as §3
Pseudomonas aeruginosa [12] = assay: Antimicrobial activity against Pseudomonas aeruginosa ATCC 27853 at 30 ug/mL after 16 to 20 hrs by disk diffusion method; format: functional; conditions: read-out: DIZ; outline: as §3
Pseudomonas aeruginosa [13] = assay: Antimicrobial activity against Pseudomonas aeruginosa ATCC 27853
Artemia salina = assay: (§4) Toxicity against Artemia salina larvae after 24 hrs; format: organism-based; conditions: in vivo, 24 h
Outline: (§5)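 Brine shrimp lethality test. Artemia salina eggs were hatched 48 h at 37 °C in filtered sea salt solution (38 g/L) with constant oxygen to give nauplii. Stock was 10 mg compound in 2 mL DMSO, diluted to 80, 40, 20, 10 and 5 µg/mL in triplicate vials, about 10 nauplii each, with a DMSO control. LC50 is the mean of three values.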

[14] = as §4; format: organism-based; conditions: in vivo; outline: as §5

Row | Compound | MIC (Escherichia coli [1]) | zone of inhibition at 100 µg/mL (Escherichia coli [2]) | zone of inhibition at 100 µg/mL [3] | MIC [4] | zone of inhibition at 100 µg/mL (Pseudomonas aeruginosa [5]) | MIC (Pseudomonas aeruginosa [6]) | zone of inhibition at 100 µg/mL (Staphylococcus aureus [7]) | MIC (Staphylococcus aureus [8]) | zone of inhibition at 30 µg/mL (Escherichia coli [9]) | zone of inhibition at 30 µg/mL [10] | zone of inhibition at 30 µg/mL (Staphylococcus aureus [11]) | zone of inhibition at 30 µg/mL (Pseudomonas aeruginosa [12]) | diameter of the inhibition zone (DIZ) (Pseudomonas aeruginosa [13]) | LC50 (Artemia salina) | LC50 at 24 h [14]
1 | Cc1nnc2n(c1=O)N=C(c1ccccc1)CP(c1ccccc1)(c1ccccc1)(c1ccccc1)S2 | 50 µg/mL (≈ 96 µM) | 16 mm | 19 mm | 12.5 µg/mL (≈ 24 µM) | 19 mm | 50 µg/mL (≈ 96 µM) | 21 mm | 25 µg/mL (≈ 48 µM) |  |  |  |  |  |  | 
2 | Cc1nnc(S)n(N)c1=O | 50 µg/mL (≈ 316 µM) | 14 mm | 14 mm | 50 µg/mL (≈ 316 µM) | 15 mm | 25 µg/mL (≈ 158 µM) | 13 mm | 50 µg/mL (≈ 316 µM) |  |  |  |  |  |  | 
3 | CN(C)[C@@H]1C(O)=C(C(N)=O)C(=O)[C@@]2(O)C(O)=C3C(=O)c4c(O)cccc4[C@@](C)(O)[C@H]3C[C@@H]12 [TETRACYCLINE] | 6.25 µg/mL (≈ 14.1 µM) |  |  | 6.25 µg/mL (≈ 14.1 µM) |  | 6.25 µg/mL (≈ 14.1 µM) |  | 6.25 µg/mL (≈ 14.1 µM) | 28 mm | 25 mm | 30 mm | 29 mm | 29 mm |  | 
4 | BLEOMYCIN |  |  |  |  |  |  |  |  |  |  |  |  |  | 0.41 µg/mL | 
5 | Cc1nnc(N)n(N)c1=O | 50 µg/mL (≈ 354 µM) | 14 mm | 15 mm | 25 µg/mL (≈ 177 µM) | 13 mm | 50 µg/mL (≈ 354 µM) | 16 mm | 25 µg/mL (≈ 177 µM) |  |  |  |  |  |  | 
6 | Cc1nnc(NN)n(N)c1=O | 25 µg/mL (≈ 160 µM) | 15 mm | 15 mm | 50 µg/mL (≈ 320 µM) | 15 mm | 50 µg/mL (≈ 320 µM) | 17 mm | 50 µg/mL (≈ 320 µM) |  |  |  |  |  |  | 
7 | CCOP1(=O)Sc2nnc(C)c(=O)n2NC1c1ccc(Cl)cc1 (stereo not drawn) | 50 µg/mL (≈ 134 µM) | 15 mm | 23 mm | 6.25 µg/mL (≈ 16.8 µM) | 20 mm | 25 µg/mL (≈ 67.1 µM) | 27 mm | 6.25 µg/mL (≈ 16.8 µM) |  |  |  |  |  |  | 13.8 µg/mL (≈ 37.1 µM)
8 | CC1=Nn2c(nnc(C)c2=O)SP1(c1ccccc1)(c1ccccc1)c1ccccc1 | 12.5 µg/mL (≈ 28.1 µM) | 19 mm | 19 mm | 25 µg/mL (≈ 56.2 µM) | 22 mm | 12.5 µg/mL (≈ 28.1 µM) | 20 mm | 25 µg/mL (≈ 56.2 µM) |  |  |  |  |  |  | 
9 | Cc1nnc2n(c1=O)NP(=O)(c1ccccc1)S2 (stereo not drawn) | 12.5 µg/mL (≈ 44.6 µM) | 21 mm | 17 mm | 25 µg/mL (≈ 89.2 µM) | 23 mm | 12.5 µg/mL (≈ 44.6 µM) | 20 mm | 25 µg/mL (≈ 89.2 µM) |  |  |  |  |  |  | 7.85 µg/mL (≈ 28 µM)
